# Results: PubChem BioAssay
# Activity calls are given as the source filed them.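 The calls were made as follows, unless noted: active = GFP response above 150% of the DMSO level; inconclusive = fewer than 70 events counted for a yeast strain; inactive = the rest.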
# Legend:
# [1] = hit retest on RPL19A-GFP reporter strain – cell-based, S. cerevisiae, flow cytometry, cherry picks, mother/daughter gates, confirmation (AID 2270;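 active = GFP response below 50% of the DMSO control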); conditions: 3 h, at 10 µM, stronger effect = lower value, 100 = same GFP as DMSO wells
# [2] = yeast TOR pathway reporter LAP4-GFP change – cell-based, cherry picks, flow cytometry, mother/daughter gates, confirmation (AID 2271;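 active = GFP response above 150% of the DMSO control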;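 also: ratio of sample to DMSO plate mean so 100% equals DMSO level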); conditions: S. cerevisiae LAP4-GFP strain, 3 h, at 10 µM, stronger effect = higher value, 100 means same as DMSO control
# Summary of the method: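 Test system: GFP-fusion yeast strain / Amount: 0.2 OD600 cells / Buffer or medium: SC medium / Dosing: 10 µM single dose / Incubation: compound exposure 3 h at 30 °C, end-over-end rotation / Detection: HT flow cytometry, GFP fluorescence channel / Evaluation: median GFP fluorescence as percent of plate-mean DMSO wells / Control set: DMSO-only negative wells, rapamycin 400 ng/mL positive wells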
# [3] = TOR pathway reporter MEP2-GFP, retest of hits – S. cerevisiae, flow cytometry GFP, cherry picks, confirmation (AID 2272;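 active = GFP response above 150% of the DMSO control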;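 also: ratio of well signal to plate DMSO mean so 100% equals DMSO level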); conditions: S. cerevisiae MEP2-GFP strain, 3 h, at 10 µM, stronger effect = higher value
# [4] = yeast AGP1-GFP fluorescence change, single-dose – cell-based, flow cytometry, S. cerevisiae, cherry picks, confirmation (AID 2273);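 also: median GFP channel fluorescence over the whole cell population gate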; conditions: S. cerevisiae AGP1-GFP strain, 3 h, at 10 µM
# [5] = TOR pathway CIT2 reporter hit retest – S. cerevisiae, GFP fusion, cherry picks, mother/daughter gates, confirmation (AID 2274); conditions: S. cerevisiae CIT2-GFP strain, flow cytometry, 3 h, at 10 µM, stronger effect = higher value
# [6] = measured here: daughter cell gate
# [7] = measured here: mother cell gate
# [8] = measured here: daughter cell gate response
# [9] = measured here: mother cell gate response
SMILES,GFP response vs DMSO [1],"GFP response vs DMSO [1, 6] [%]","GFP response vs DMSO [1, 7] [%]",GFP response relative to DMSO [2],"GFP response relative to DMSO [2, 8] [%]","GFP response relative to DMSO [2, 9] [%]",GFP response vs DMSO [3],"GFP response, % of DMSO [4]","GFP response, % of DMSO [5]","GFP response, % of DMSO [5, 6] [%]","GFP response, % of DMSO [5, 7] [%]"
COc1ccc(-c2ccc(S(=O)(=O)N3CCOCC3)cc2)cc1,95.4% (inactive),93.9,95.7,107% (inactive),106,107,99% (inactive),100% (inactive),100% (inactive),97.4,102
CC(=O)Nc1c(-c2ccc(F)cc2)nc2ccccn12,97.6% (inactive),99,95.8,106% (inactive),110,108,116% (inactive),106% (inactive),110% (inactive),114,108
CCCc1[nH]nc2c1C(c1cc(OC)ccc1F)C(C#N)=C(N)O2 (stereo not drawn),98% (inactive),99.3,97.7,101% (inactive),101,100,96.8% (inactive),101% (inactive),105% (inactive),103,104
COc1ccc(OC)c(/C=C/C(=O)c2ccc(Cl)cc2)c1,92.2% (inactive),91.9,92,104% (inactive),97.6,105,96.2% (inactive),98.5% (inactive),101% (inactive),101,101
O=[N+]([O-])c1ccc(Sc2ccccc2Cl)nc1,103% (inactive),104,103,91.9% (inactive),93.6,89.7,112% (inactive),106% (inactive),105% (inactive),106,103
COC(=O)Cn1nc(-c2ccccc2)c2cc(Cl)ccc21,101% (inactive),100,101,104% (inactive),104,104,109% (inactive),102% (inactive),114% (inactive),116,112
COc1ccc(OC)c(C2C(C(=O)Nc3nc4ccccc4s3)=C(C)NC3=C2C(=O)CCC3)c1 (stereo not drawn),102% (inactive),78.4,78.4,102% (inactive),86.4,82.9,109% (inactive),103% (inactive),103% (inactive),85,83.7
CCOC(=O)c1csc(Nc2nc3ccc(F)cc3s2)n1,94.6% (inactive),95.2,94.2,103% (inactive),102,104,99% (inactive),93.4% (inactive),95.9% (inactive),97.4,95.6
CC(Oc1ccc(Cl)cc1Cl)C(=O)NC1=NN(c2ccccc2)C(=O)C1 (stereo not drawn),95.8% (inactive),98.9,96.4,101% (inactive),101,98.3,98.3% (inactive),102% (inactive),98.3% (inactive),99.1,97.3
CCOC(=O)c1sc(Nc2nc3c(OC)cccc3s2)nc1C,103% (inactive),77.4,69,97% (inactive),94.2,92,112% (inactive),106% (inactive),100% (inactive),90.2,90.7
O=C(Nc1ccc(F)cc1)C1CCCN(c2cnccn2)C1 (stereo not drawn),102% (inactive),101,102,99.5% (inactive),99.1,100,96.8% (inactive),105% (inactive),102% (inactive),99.2,103
Cc1cccc(CSc2cccc3cccnc23)c1,92.3% (inactive),91.3,92.1,130% (inactive),125,132,97.2% (inactive),89.1% (inactive),88.9% (inactive),90.5,85.9
CC(=O)Nc1ccc(NC(=O)c2nc(S(=O)(=O)Cc3cccc(C)c3)ncc2Cl)cc1,102% (inactive),99.5,103,93.8% (inactive),97.2,95.2,100% (inactive),97.4% (inactive),104% (inactive),103,105
Cc1cc(C)nc(S/C=C/C(=O)c2ccccc2F)n1,103% (inactive),102,102,120% (inactive),119,123,107% (inactive),94.3% (inactive),95.2% (inactive),98.1,92.3
Cc1nc2ccccc2n2c(O)c(CC(=O)O)cc12,98.7% (inactive),98.5,99.3,103% (inactive),96.5,99.5,102% (inactive),98.9% (inactive),92.1% (inactive),96.4,85.1
O=C(COC(=O)c1n[nH]c2ccccc12)c1ccc(F)c(F)c1,97.1% (inactive),98.7,96.3,104% (inactive),97.5,106,103% (inactive),97% (inactive),98.6% (inactive),101,98.2
COc1ccc(N2C(=O)CC(Sc3ncn[nH]3)C2=O)c(OC)c1 (stereo not drawn),107% (inactive),112,102,172% (active),161,167,110% (inactive),102% (inactive),109% (inactive),115,101

SMILES,GFP response vs DMSO [1],"GFP response vs DMSO [1, 6] [%]","GFP response vs DMSO [1, 7] [%]",GFP response relative to DMSO [2],"GFP response relative to DMSO [2, 8] [%]","GFP response relative to DMSO [2, 9] [%]",GFP response vs DMSO [3],"GFP response, % of DMSO [4]","GFP response, % of DMSO [5]","GFP response, % of DMSO [5, 6] [%]","GFP response, % of DMSO [5, 7] [%]"
O=C(NNC(=S)NC(=O)C12CC3CC(CC(C3)C1)C2)c1ccncc1,109% (inactive),115,106,137% (inactive),125,136,112% (inactive),97.3% (inactive),115% (inactive),124,106
C=CCNC(=O)/C(C#N)=C/c1c(N2CC(C)OC(C)C2)nc2ccccn2c1=O (stereo not drawn),98.8% (inactive),99.5,98.4,102% (inactive),100,105,102% (inactive),100% (inactive),96.5% (inactive),98.1,94.4
O=C1C=CC(=O)N1c1ccc(Sc2ccc([N+](=O)[O-])cc2)cc1,74% (inactive),96.8,61.1,143% (inactive),142,124,125% (inactive),106% (inactive),79.7% (inactive),90.5,63.8
NC(N)=N/N=C/c1ccc(OCc2ccc(Cl)cc2Cl)cc1,88.9% (inactive),82.8,87.2,115% (inactive),106,121,105% (inactive),99.1% (inactive),85.5% (inactive),80.7,84.3
O=C(COC(=O)c1cccs1)Nc1nc(-c2ccccc2)cs1,97% (inactive),95.6,98.4,99.2% (inactive),99.2,99.3,96.2% (inactive),99.1% (inactive),99.7% (inactive),99.1,96.1
CC(C)Cn1c(=O)c(C(=O)Nc2ccncc2)c(O)c2ccccc21,94.7% (inactive),101,85,160% (active),122,155,117% (inactive),88.7% (inactive),97.8% (inactive),99.7,90.2
CN1c2ccsc2/C(=N/Nc2ccc(F)cc2)CS1(=O)=O,99.2% (inactive),99.6,99,134% (inactive),130,134,114% (inactive),103% (inactive),109% (inactive),108,109
Fc1ccccc1-c1nc(NCCCN2CCOCC2)c2ccccc2n1,94.4% (inactive),93.6,95.6,101% (inactive),99.2,98.3,96.2% (inactive),98.5% (inactive),96.9% (inactive),97.2,97.3
COCCNC(=O)c1ccccc1-c1nc(-c2ccccc2Cl)no1,98% (inactive),97.1,98.9,101% (inactive),99.2,99.3,105% (inactive),96% (inactive),105% (inactive),105,103
COc1ccc(C2c3c(oc4ccccc4c3=O)C(=O)N2CCN2CCOCC2)cc1OC (stereo not drawn),103% (inactive),95.3,101,119% (inactive),116,114,172% (inactive),105% (inactive),129% (inactive),116,113
C[n+]1ccc(/C=C/c2c[nH]c3ccc(F)cc23)cc1,101% (inactive),99.5,102,113% (inactive),110,115,120% (inactive),104% (inactive),110% (inactive),108,112
CCc1sc(C(=O)N2CCc3ccccc32)cc1C,94.9% (inactive),93.3,94.6,114% (inactive),111,114,99.3% (inactive),96.8% (inactive),87.5% (inactive),85.2,88.2
Fc1ccc(/C=N/Nc2nc(-c3cccnc3)nc3ccccc23)cc1,94.5% (inactive),92.5,95,107% (inactive),105,111,102% (inactive),94.6% (inactive),93.9% (inactive),96.5,91.2
CCOC(=O)Cc1csc(NC(=O)c2sc3nc4ccc(C)cc4cc3c2N)n1,98.8% (inactive),98.1,100,91.4% (inactive),91,95.2,102% (inactive),96.7% (inactive),92.6% (inactive),94.8,92.3
Cc1cc(N2CCC(C)CC2)n2ncc(-c3ccccc3)c2n1,99.9% (inactive),98.7,100,96.2% (inactive),94.1,98.3,97.8% (inactive),101% (inactive),102% (inactive),99.7,101
CC(=O)Oc1ccc(N2C(=O)C3C4C=CC(O4)C3C2=O)cc1 (stereo not drawn),98.2% (inactive),99.1,98.9,102% (inactive),101,101,107% (inactive),96.8% (inactive),99.7% (inactive),99.1,99.7
